Experimental data from different studies.
Each line is one published result; the experiments were not run side by side.
Target: Carbonic anhydrase 2 (CA2, Homo sapiens, UniProt P00918)
Read-out: enzyme activity
Action: inhibitor

For `COc1ccc(NC(=S)N/N=C/c2ccc(N3CCC(O)CC3)cc2)cc1`, the Ki was 603 nM.
The Ki of `Cn1cnc([N+](=O)[O-])c1Sc1ncnc2nc[nH]c12` is reported as 13000 nM (absorbance).
The Ki of `CC(C)CNC(=S)N/N=C/c1ccc(N2CCC(O)CC2)cc1` is reported as 716 nM.
`NS(=O)(=O)c1nnc(NC(=O)C(F)CC2CCCCC2)s1` (centres unmarked) has a Ki of 4.9 nM (stopped-flow).
For `OC1CCN(c2ccc(/C=N/NC(=S)Nc3ccc(Cl)cc3)cc2)CC1`, the Ki was 401 nM.
`Cc1c(Cl)c(=O)oc2cc(OCCCCSC#N)ccc12` has a Ki of > 100000 nM (stopped-flow).
`OC1CCN(c2ccc(/C=N/NC(=S)NCc3ccccc3)cc2)CC1` gave a Ki of 561 nM.
For `Cc1cc(=O)oc2cc(OCCCCSC#N)ccc12`, the Ki was > 100000 nM (stopped-flow).
`CCOCCn1c(C2CCN(CCc3ccc(C(C)(C)C(=O)O)cc3)CC2)nc2ccccc21` has a Ki of 8440 nM (absorbance).
With `OC1CCN(c2ccc(/C=N/NC(=S)Nc3ccc(F)cc3)cc2)CC1` the Ki was 283 nM.
For `CC1CCC(CC(=O)Nc2nnc(S(N)(=O)=O)s2)CC1` (centres unmarked), the Ki was 22.3 nM (stopped-flow).
For `O=C(O)COCCN1CCN(C(c2ccccc2)c2ccc(Cl)cc2)CC1` (centres unmarked), the Ki was 9590 nM (absorbance).
`NS(=O)(=O)c1nnc(NC(=O)C2CCC3(CCC3)CC2)s1` gave a Ki of 21.7 nM (stopped-flow).
`C[C@H]1c2cccc(O)c2C(=O)C2=C(O)[C@]3(O)C(=O)C(C(N)=O)=C(O)[C@@H](N(C)C)[C@@H]3[C@@H](O)[C@@H]21` gave a Ki of 8970 nM (absorbance).
`C[C@H]1CCC[C@H](C(=O)Nc2nnc(S(N)(=O)=O)s2)C1` (racemic) has a Ki of 14.9 nM (stopped-flow).
The Ki of `Cc1cncc(CN2CCC(=C3c4ccc(Cl)cc4CCc4cccnc43)CC2)c1` is reported as 9180 nM (absorbance).
`NS(=O)(=O)c1nnc(NC(=O)CN2CC3CCC2CC3)s1` has a Ki of 43.7 nM (stopped-flow).
`OC1CCN(c2ccc(/C=N/NC(=S)Nc3ccccc3)cc2)CC1` has a Ki of 507 nM.
`O=c1[nH]c(=O)n([C@H]2C[C@H](O)[C@@H](CO)O2)cc1/C=C/Br` gave a Ki of 7440 nM (absorbance).
With `NS(=O)(=O)c1nnc(NC(=O)CN2CCC(F)CC2)s1` the Ki was 14.1 nM (stopped-flow).
